From PubChem BioAssay
Inconclusive results are not listed.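 How the source made its calls, unless noted: active means viability increase at or above a cutoff of the median across tested compounds plus 3 SD (cut at about 8.5% in these data, passing the limit was not always enough); inconclusive means some gains above the cutoff, reason not given; inactive means the rest.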

Legend:
[1] = OD615 S. cerevisiae growth inhibition, permissive medium, pilot counter-assay, permissive growth control for S. cerevisiae lifespan shortening project (AID 705;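 active means growth inhibition above 25% in both replicates, a cutoff set 3 SD above the mean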); details: OD615, 24 h, at 10 µM, hits give high values
Summary of the method: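 System – S. cerevisiae with engineered DeaD lifespan system · Buffer or medium – SC raffinose/galactose permissive medium · Schedule – cells pre-grown 4 h, then 24 h compound exposure, 30 °C humidified · Technique – culture turbidity as optical density at 615 nm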

[2] = Restrictive medium S. cerevisiae growth inhibition, OD615, pilot screen of yeast lifespan reduction project, restrictive growth control (AID 706;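 active means growth inhibition above a set limit, 3 SD over mean compound inhibition, in both replicates, cut at about 43% in these data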;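 further: modified DeaD lifespan yeast strain shifted to restrictive glucose medium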); details: OD615, 48 h, at 10 µM, hits give high values
Summary of the method: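 Material: engineered S. cerevisiae DeaD strain / Medium: glucose-based CSMM-D restrictive medium / Compound: single dose of 10 µM compound final, 0.25% DMSO / Timing: 4 h pre-incubation, 48 h exposure at 30 °C / Technique: OD615 absorbance reading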

[3] = viability gain of MRP-1-high H69AR cells under doxorubicin, pilot screen, MRP-1 activator project, CellTiter-Glo, duplicate (AID 807); details: H69AR viability with doxorubicin, CellTiter-Glo luminescence; at 10 µM; hits give high values;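 further: compound pretreatment 18-22 h then 72 h combined with doxorubicin; 0% = doxorubicin alone and 100% = vehicle without doxorubicin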
[4] = growth suppression of beta-catenin knockout HCT116, pilot screen, human colon tumor cells (AID 823;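 active means cell viability at or below a set limit in both duplicate runs, the limit being the all-compound median minus 4 SD, cut at about 23% in these data, passing the limit was not always enough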;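 further: 0% = wells killed by 20 µM Hyamine and 100% = untreated DMSO cell wells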); details: CellTiter-Glo, 60 h, at 10 µM, hits give low values
[5] = growth suppression of PTEN-deleted HCT116, pilot screen, cell-based, HCT116 clonal line, CellTiter-Glo (AID 824;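 active means viability at or below 27.92% in each of two runs, the all-compound median minus 4 SD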;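 further: 0% = 20 µM Hyamine control and 100% = vehicle cell control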); details: 60 h, at 10 µM, hits give low values
[6] = inhibitors of the yeast RAM network, pilot screen, dse1pr::URA3 reporter, 5-FOA selection (AID 869;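 active means inhibition over a set limit, the all-compound mean plus 3 SD, in both replicate runs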;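 further: 0% = DMSO wells with no growth and 100% = 10 µM 1-NA-PP1 with full growth; RAM network block rescues cells from 5-FOA so hits raise OD615 growth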); details: S. cerevisiae dse1pr::URA3 5-FOA growth, OD615, 2 d; at 10 µM; hits give high values; strain carries analog-sensitive mutant Cbk1 kinase
[7] = RAM signaling pathway blockade in yeast – S. cerevisiae, Pdr1DBD-CYC8 efflux-inhibited sensitized strain, primary screen (AID 1298;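 active means RAM network inhibition above 8.4% in each of two replicates, 3 SD over the compound average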;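 further: 0% = DMSO untreated cells without growth and 100% = 10 µM 1-NA-PP1 full growth; higher means more yeast growth rescued from 5-FOA killing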); details: S. cerevisiae cbk1-as DSE1-URA3 strain, 5-FOA growth OD615, 2 d; at 50 µM; hits give high values

Cc1cccc(C2Nc3ccccc3C(=O)N2CCc2ccccc2)n1 (stereo not given)
inactive: growth inhibition [1] -10.1% | growth inhibition [2] -2.82% | viability increase [3] -2.91% | viability [4] 78.3% | viability [5] 73.5% | inhibition [6] 2.09% | RAM network inhibition [7] 7.42%

O=S(=O)(c1ccc(-c2cn3ccccc3n2)cc1)N1CCOCC1
inactive: growth inhibition [1] 1.49% | growth inhibition [2] -12.4% | viability increase [3] -3.55% | viability [4] 86.7% | viability [5] 97.3% | inhibition [6] 1.14% | RAM network inhibition [7] 3.9%

O=S(=O)(NCCSc1nc2ccccc2o1)c1ccccc1
inactive: growth inhibition [1] -8% | growth inhibition [2] -2.81% | viability increase [3] -1.25% | viability [4] 94.4% | viability [5] 89% | inhibition [6] -0.55% | RAM network inhibition [7] 6.51%

O=C(Nc1nc(-c2ccc3c(c2)OCO3)cs1)C1COc2ccccc2O1 (stereo not given)
inactive: growth inhibition [1] 0.51% | growth inhibition [2] 3.12% | viability increase [3] 1.56% | viability [4] 99.8% | viability [5] 88.9% | inhibition [6] 2.81% | RAM network inhibition [7] 4.11%

CCCCn1c(CNC(=O)CC)nc2ccccc21
inactive: growth inhibition [1] -4.54% | growth inhibition [2] -9.44% | viability increase [3] -2.1% | viability [4] 103% | viability [5] 102% | inhibition [6] 0.825% | RAM network inhibition [7] 1.89%

CCOc1ccc(CCNC(=O)c2oc3c(c2C)-c2[nH]ncc2CC3)cc1OCC
inactive: growth inhibition [1] -11.9% | growth inhibition [2] -11.6% | viability increase [3] -2.93% | viability [4] 105% | viability [5] 92.7% | inhibition [6] 1.57% | RAM network inhibition [7] 9.8%

O=C(O)CCc1ccc(-c2cccs2)n1NC(=O)c1ccc(Cl)cc1
inactive: growth inhibition [1] -6.03% | growth inhibition [2] -14.6% | viability increase [3] -3.75% | viability [4] 98% | viability [5] 93.9% | inhibition [6] 0.29% | RAM network inhibition [7] -0.58%

COc1ccc(OC)c(-n2c(SCC(=O)Nc3cc(C)on3)nnc2-c2c[nH]c3ccccc23)c1
inactive: growth inhibition [1] -1.04% | growth inhibition [2] 6.54% | viability increase [3] -2.74% | viability [4] 79.2% | viability [5] 78.8% | inhibition [6] 1.31% | RAM network inhibition [7] 1.29%

CCOC(=O)N1CCC(N2CC34C=CC(O3)C(C(=O)Nc3ccc(C(C)C)cc3)C4C2=O)CC1 (stereo not given)
inactive: growth inhibition [1] 2.48% | growth inhibition [2] -7.2% | viability increase [3] 3.15% | viability [4] 102% | viability [5] 99.6% | inhibition [6] 0.27% | RAM network inhibition [7] -0.37%

O=C(Nc1ccc(N2CCOCC2)cc1)NC1CCCCC1
inactive: growth inhibition [1] -0.89% | growth inhibition [2] 1.07% | viability increase [3] -1.27% | viability [4] 103% | viability [5] 101% | inhibition [6] -0.22% | RAM network inhibition [7] 9.28%

O=C(O)CC1(Cc2nc(-c3cccs3)no2)CCCC1
inactive: growth inhibition [1] 5.79% | growth inhibition [2] 0.06% | viability increase [3] 0.13% | viability [4] 96.1% | viability [5] 94.6% | inhibition [6] 0.35% | RAM network inhibition [7] -0.58%

c1ccc(CNc2ncnc3c2ncn3C2CCCCO2)cc1 (stereo not given)
inactive: growth inhibition [1] -5.22% | growth inhibition [2] -8.96% | viability increase [3] -1.76% | viability [4] 101% | viability [5] 98% | inhibition [6] 1.25% | RAM network inhibition [7] 5.84%

COc1ccc(NC(=O)C2c3cc(OC)c(OC)cc3C(=O)N(C)C2c2cccnc2)cc1OC (stereo not given)
inactive: growth inhibition [1] -1.76% | growth inhibition [2] -0.86% | viability increase [3] -3.2% | viability [4] 94.8% | viability [5] 95.5% | inhibition [6] 0.645% | RAM network inhibition [7] 4.68%

CC1Cc2nc(SCC(=O)NCc3ccco3)n(-c3ccccc3)c(=O)c2S1 (stereo not given)
inactive: growth inhibition [1] -6.6% | growth inhibition [2] -7.02% | viability increase [3] -4.56% | viability [4] 103% | viability [5] 99% | inhibition [6] 0.405% | RAM network inhibition [7] 6.31%

CCc1nnc(NC(=O)c2ccc(N3C(=O)CCC3=O)cc2)s1
inactive: growth inhibition [1] -9.63% | growth inhibition [2] -14.9% | viability increase [3] -1.98% | viability [4] 101% | viability [5] 94.7% | inhibition [6] 1.32% | RAM network inhibition [7] 2.48%
